Experimental data of several laboratories.
Lines come from different studies, so protocols differ.
Target: Amine oxidase [flavin-containing] B (MAOB, Homo sapiens, UniProt P27338)
Effect on: enzyme activity
Action: inhibitor
One construct used (P27338 1-520): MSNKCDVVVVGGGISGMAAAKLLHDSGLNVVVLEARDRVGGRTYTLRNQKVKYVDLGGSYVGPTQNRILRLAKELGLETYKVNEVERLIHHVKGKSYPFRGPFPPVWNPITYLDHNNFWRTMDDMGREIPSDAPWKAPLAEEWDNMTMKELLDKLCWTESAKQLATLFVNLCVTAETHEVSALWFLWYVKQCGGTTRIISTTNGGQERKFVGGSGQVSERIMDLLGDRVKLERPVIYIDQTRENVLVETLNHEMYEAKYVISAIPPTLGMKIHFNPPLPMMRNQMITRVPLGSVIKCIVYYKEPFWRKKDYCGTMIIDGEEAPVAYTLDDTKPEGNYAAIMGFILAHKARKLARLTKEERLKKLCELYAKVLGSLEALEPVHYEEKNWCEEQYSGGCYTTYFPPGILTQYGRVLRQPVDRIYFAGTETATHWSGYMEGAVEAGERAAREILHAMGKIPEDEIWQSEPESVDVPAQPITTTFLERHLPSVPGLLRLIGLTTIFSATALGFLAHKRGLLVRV

O=C(Nc1ccc(Br)cc1)c1cc(Cl)ccc1O
IC50: 139 nM

O=C1c2c(O)cc(O)cc2O[C@H](c2ccc(O)cc2)[C@H]1O
IC50: 68100 nM

COc1ccc(/C=C/C(=O)N2CCC(Cc3ccccc3)CC2)cc1OC
IC50 (fluorescence): 1100 nM

O=C(O)c1cc(O)c2c(c1)C(=O)c1cc(O)cc(O)c1C2=O
IC50: 31900 nM

c1ccc(Nc2nccc(-c3cccnc3)n2)cc1
IC50 (fluorescence): 400 nM

COC(=O)c1ccc(C(=O)OC)c(NC(=O)c2cc(Cl)ccc2O)c1
IC50: > 1000 nM

O=c1cc(-c2ccc(O)cc2)oc2c([C@@H]3O[C@H](CO)[C@@H](O)[C@H](O)[C@H]3O)c(O)cc(O)c12
IC50: 34100 nM

COc1cc(/C=C/C(=O)N2CCc3ccccc3C2)ccc1OCc1ccccc1
IC50 (fluorescence): 3100 nM

O=C(c1ccc(O)cc1O)[C@H](O)[C@@H](O)c1ccc(O)cc1
IC50: 29900 nM

COc1cc(/C=C/C(=O)N2CCC(Cc3ccccc3)CC2)ccc1OC1CCCCC1
IC50 (fluorescence): 560 nM

COc1cccc(CNc2nc3ccc(C)cc3n3cnnc23)c1
IC50 (fluorescence): 180 nM

O=C1C[C@@H](c2ccc(O)cc2)Oc2cc(O)cc(O)c21
IC50: 270 nM

Nc1nn(-c2ccccc2)nc1C(=O)O
IC50 (fluorescence): > 10000 nM

CCn1c(-c2nc3ccc(C(=O)N4CCCC(N)C4)cc3n2C)cc2ccccc21 (stereo not shown)
IC50: 20000 nM

O=c1c(O)c(-c2ccc(O)c(O)c2)oc2cc(O)ccc12
IC50: > 100000 nM

Cn1c(=O)c2ccc(C(=O)Nc3ccccc3F)nc2n(C)c1=O
IC50 (fluorescence): 61 nM
